{"data": "Experimental data of several laboratories", "PIK3CA M1043I": "Phosphatidylinositol 4,5-bisphosphate 3-kinase catalytic subunit alpha isoform (PIK3CA, Homo sapiens, UniProt P42336, M1043I)", "PIK3CA E542K": "Phosphatidylinositol 4,5-bisphosphate 3-kinase catalytic subunit alpha isoform (PIK3CA, Homo sapiens, UniProt P42336, E542K)", "PIK3CA E545K": "Phosphatidylinositol 4,5-bisphosphate 3-kinase catalytic subunit alpha isoform (PIK3CA, Homo sapiens, UniProt P42336, E545K)", "PIK3CA": "Phosphatidylinositol 4,5-bisphosphate 3-kinase catalytic subunit alpha isoform (PIK3CA, Homo sapiens, UniProt P42336)", "PIK3CA Q546K": "Phosphatidylinositol 4,5-bisphosphate 3-kinase catalytic subunit alpha isoform (PIK3CA, Homo sapiens, UniProt P42336, Q546K)", "PIK3CA C420R": "Phosphatidylinositol 4,5-bisphosphate 3-kinase catalytic subunit alpha isoform (PIK3CA, Homo sapiens, UniProt P42336, C420R)", "PIK3CA H1047L": "Phosphatidylinositol 4,5-bisphosphate 3-kinase catalytic subunit alpha isoform (PIK3CA, Homo sapiens, UniProt P42336, H1047L)", "PIK3CA H1047Y": "Phosphatidylinositol 4,5-bisphosphate 3-kinase catalytic subunit alpha isoform (PIK3CA, Homo sapiens, UniProt P42336, H1047Y)", "note": "Lines come from different studies, so protocols differ."}
{"Compound": "CN1CCN(c2ccc(Nc3nccc(-c4ccccc4)n3)cc2C(F)(F)F)CC1", "target": "PIK3CA M1043I", "read-out": "binding", "tested at": "10 µM", "remaining binding": "92%"}
{"Compound": "c1cncc(-c2cccc(Nc3nccc(NC4CCCCC4)n3)c2)c1", "target": "PIK3CA E542K", "read-out": "binding", "method": "competition with immobilised ligand", "tested at": "10 µM", "remaining binding": "88%"}
{"Compound": "C[C@@H](c1ccc(-n2cnc3c(N)ncnc32)cc1)N1CCc2nn(C)c(Cc3ccccc3)c2C1=O", "target": "PIK3CA E545K", "read-out": "binding", "method": "competition with immobilised ligand", "tested at": "0.1 µM", "remaining binding": "67%"}
{"Compound": "C[C@@H]1CCN(c2nccc(-c3cnn4ncccc34)n2)C1", "target": "PIK3CA E542K", "read-out": "binding", "tested at": "1 µM", "remaining binding": "82%"}
{"Compound": "CN1CCN(c2ccc(Nc3nccc(-c4cccc([N+](=O)[O-])c4)n3)cc2C(F)(F)F)CC1", "target": "PIK3CA E542K", "read-out": "binding", "tested at": "10 µM", "remaining binding": "36%"}
{"Compound": "O=C(NCC1CCOCC1)c1n[nH]cc1NC(=O)c1c(F)cccc1F", "target": "PIK3CA", "read-out": "binding", "method": "competition with immobilised ligand", "tested at": "1 µM", "remaining binding": "100%"}
{"Compound": "CNC(=O)[C@@H]1CC[C@@H](n2c(-c3ccc4cnccc4c3)nc3ccc(C(=O)NCc4cccc(C(N)=O)c4)cc32)C1", "target": "Phosphatidylinositol 4,5-bisphosphate 3-kinase catalytic subunit alpha isoform (PIK3CA, Homo sapiens, UniProt P42336, E545A)", "read-out": "binding", "method": "competition with immobilised ligand", "tested at": "1 µM", "remaining binding": "89%"}
{"Compound": "CN(CCCC(F)(F)F)c1nccc(-c2cnn3ncccc23)n1", "target": "PIK3CA E545K", "read-out": "binding", "tested at": "1 µM", "remaining binding": "100%"}
{"Compound": "c1ccc(N2CCN(Cc3nc4ccccc4[nH]3)CC2)nc1", "target": "PIK3CA Q546K", "read-out": "cell-free assay", "method": "competition with immobilised ligand", "tested at": "1 µM", "remaining binding": "100%"}
{"Compound": "O=C(Nc1c[nH]nc1C(=O)NC1CCNCC1)c1cc(F)cc(F)c1", "target": "PIK3CA Q546K", "read-out": "binding", "method": "competition with immobilised ligand", "tested at": "1 µM", "remaining binding": "100%"}
{"Compound": "O=C(c1ccc(Nc2ncc(Cl)c(-c3ccc(Cl)s3)n2)cc1)N1CCC(N2CCCC2)CC1", "target": "PIK3CA E545K", "read-out": "binding", "method": "competition with immobilised ligand", "tested at": "1 µM", "remaining binding": "70%"}
{"Compound": "CS(=O)(=O)N1CCCC(NC(=O)[C@H](CCC2CCCCC2)NC(=O)c2ccc(CNC(=O)c3cnc4ccccn34)cc2)C1 (stereo partly shown)", "target": "PIK3CA", "read-out": "binding", "method": "competition with immobilised ligand", "tested at": "1 µM", "remaining binding": "37%"}
{"Compound": "CCN1CCN(Cc2ccc(C(=O)Nc3ccc(C)c(Oc4ccc5c(c4)CC(=O)N5)c3)cc2C(F)(F)F)CC1", "target": "PIK3CA C420R", "read-out": "binding", "method": "competition with immobilised ligand", "tested at": "1 µM", "remaining binding": "100%"}
{"Compound": "O=C(c1ccc(Nc2ncc(Cl)c(-c3cc4ccccc4s3)n2)cc1)N1CCC(N2CCCC2)CC1", "target": "PIK3CA H1047L", "read-out": "binding", "method": "competition with immobilised ligand", "tested at": "1 µM", "remaining binding": "80%"}
{"Compound": "CN(C)c1ncc(F)c(-c2cnn3ncccc23)n1", "target": "PIK3CA E542K", "read-out": "binding", "tested at": "1 µM", "remaining binding": "69%"}
{"Compound": "Cn1nc(C(=O)NCc2ccc(C(=O)O)cc2)cc1-c1ccc2[nH]ccc2c1", "target": "PIK3CA Q546K", "read-out": "cell-free assay", "method": "competition with immobilised ligand", "tested at": "0.1 µM", "remaining binding": "76%"}
{"Compound": "CN(c1nccc(-c2cnn3ncccc23)n1)C1CC1", "target": "PIK3CA M1043I", "read-out": "binding", "tested at": "1 µM", "remaining binding": "100%"}
{"Compound": "Cc1c(-c2ccccc2)oc2c(C(=O)OCCN3CCCCC3)cccc2c1=O", "target": "PIK3CA", "read-out": "cell-free assay", "method": "competition with immobilised ligand", "tested at": "0.1 µM", "remaining binding": "100%"}
{"Compound": "Cc1nc(Cc2cccc(C(F)(F)F)c2)sc1-c1ccc(C(N)=O)nc1", "target": "PIK3CA C420R", "read-out": "cell-free assay", "method": "competition with immobilised ligand", "tested at": "1 µM", "remaining binding": "89%"}
{"Compound": "CN(C)c1nccc(-c2cnc3ncccn23)n1", "target": "Phosphatidylinositol 4,5-bisphosphate 3-kinase catalytic subunit alpha isoform (PIK3CA, Homo sapiens, UniProt P42336, I800L)", "read-out": "binding", "tested at": "1 µM", "remaining binding": "63%"}
{"Compound": "O=C(c1ccc(Nc2nccc(-c3cc4ccccc4s3)n2)cc1)N1CCC(N2CCCC2)CC1", "target": "PIK3CA H1047Y", "read-out": "binding", "method": "competition with immobilised ligand", "tested at": "1 µM", "remaining binding": "61%"}
{"Compound": "C=CC(=O)N1CCC(C(=O)NCC(=O)N2CCN(c3nc(-c4cnc(N)nc4C(F)F)nc(N4CCOCC4)n3)CC2)CC1", "target": "PIK3CA", "read-out": "binding", "method": "competition with immobilised ligand", "tested at": "1 µM", "remaining binding": "0.4%"}
{"Compound": "CC1CCCN1c1nccc(-c2cnn3ncccc23)n1 (stereo not shown)", "target": "PIK3CA H1047Y", "read-out": "binding", "tested at": "1 µM", "remaining binding": "88%"}
{"Compound": "Cc1cnc(Nc2ccc(C(=O)N3CCC(N4CCCC4)CC3)cc2)nc1-c1cc2ccccc2s1", "target": "PIK3CA H1047Y", "read-out": "binding", "method": "competition with immobilised ligand", "tested at": "1 µM", "remaining binding": "65%"}
{"Compound": "CN1CC[C@H](c2c(O)cc(O)c3c(=O)cc(-c4ccccc4Cl)oc23)[C@H](O)C1", "target": "PIK3CA", "read-out": "cell-free assay", "method": "competition with immobilised ligand", "tested at": "10 µM", "remaining binding": "97%"}
{"Compound": "O=C(NCc1ncc(C(F)(F)F)cc1Cl)c1ccc2c(c1)C1(CCS(=O)(=O)CC1)[C@H](C1CC1)N2S(=O)(=O)c1ccc(F)cc1", "target": "PIK3CA H1047L", "read-out": "cell-free assay", "method": "competition with immobilised ligand", "tested at": "1 µM", "remaining binding": "77%"}
{"Compound": "O=C(NCCCN1CCOCC1)c1ccc(Nc2nccc(-c3cc4ccccc4s3)n2)cc1", "target": "PIK3CA H1047L", "read-out": "binding", "method": "competition with immobilised ligand", "tested at": "1 µM", "remaining binding": "90%"}
{"Compound": "N[C@@H]1CCN(c2nccc(-c3cnn4ncccc34)n2)C1", "target": "PIK3CA E545K", "read-out": "binding", "tested at": "1 µM", "remaining binding": "100%"}
{"Compound": "Nc1ncc2c(n1)-c1c([nH]c3ccc(C#CC4CC4)cc13)CCCC2", "target": "PIK3CA E542K", "read-out": "binding", "method": "competition with immobilised ligand", "tested at": "1 µM", "remaining binding": "91%"}
{"Compound": "NS(=O)(=O)c1cc(NC(=O)C2(c3ccccc3Cl)CC2)ccc1Oc1cccc(Cl)c1", "target": "PIK3CA H1047Y", "read-out": "cell-free assay", "method": "competition with immobilised ligand", "tested at": "1 µM", "remaining binding": "76%"}
{"Compound": "COc1ccnn2ncc(-c3ccnc(N(C)C)n3)c12", "target": "PIK3CA E542K", "read-out": "binding", "tested at": "1 µM", "remaining binding": "95%"}
{"Compound": "COc1ncc2cc3ccccc3nc2c1C#N", "target": "PIK3CA E542K", "read-out": "cell-free assay", "method": "competition with immobilised ligand", "tested at": "5 µM", "remaining binding": "100%"}
{"Compound": "COc1cnc(Nc2cccc(S(N)(=O)=O)c2)nc1N1CCN(c2ccccc2)C(=O)C1", "target": "PIK3CA", "read-out": "binding", "method": "competition with immobilised ligand", "tested at": "1 µM", "remaining binding": "100%"}
{"Compound": "Cn1nc(C(F)(F)F)cc1-c1cnc(N2CCc3cc(S(=O)(=O)Nc4c(F)cc(Cl)cc4F)cc(N4CCCC4=O)c32)nc1", "target": "PIK3CA E545K", "read-out": "cell-free assay", "method": "competition with immobilised ligand", "tested at": "1 µM", "remaining binding": "82%"}
{"Compound": "COc1cnc(Nc2cccc(S(N)(=O)=O)c2)nc1N1CCN(c2ccccc2)CC1", "target": "PIK3CA E545K", "read-out": "binding", "method": "competition with immobilised ligand", "tested at": "1 µM", "remaining binding": "72%"}
{"Compound": "COc1cc(-c2cn(C3CCc4c(F)cccc4N(CC(F)(F)F)C3=O)nn2)ccc1-n1cnc(C)c1 (stereo not shown)", "target": "PIK3CA E545K", "read-out": "cell-free assay", "method": "competition with immobilised ligand", "tested at": "1 µM", "remaining binding": "70%"}
{"Compound": "O=C(NCCCN1CCOCC1)c1ccc(Nc2ncc(Cl)c(-c3ccc(Cl)s3)n2)cc1", "target": "PIK3CA M1043I", "read-out": "binding", "method": "competition with immobilised ligand", "tested at": "1 µM", "remaining binding": "100%"}
